# Results reported in paper PMC5214883 (Molecular cancer therapeutics, 2016).
# Non-standard residues stand in square brackets, D forms with d. Residues, ends and D or L forms follow the SMILES beside them. *: point of attachment. Dolaproine = CO[C@@H]([C@@H]1CCCN1)[C@@H](C)C(=O)O; Dil = CC[C@H](C)[C@H](NC)[C@@H](CC(=O)O)OC; X1 = C[C@@H](N*)[C@@H](O)c1ccccc1; NMeV = CN[C@H](C(=O)O)C(C)C
# Tests used:
# [1] = Linker stability assay in PBS; assay type: physicochemical; settings: pH 7.4
# [2] = Linker stability assay in mouse serum; assay type: in vitro ADME
# Dose escalation study = test: Dose escalation study; set-up: species or system Balb/c nu/nu mice; settings: female, athymic Balb/c nu/nu, mouse, in vivo
# Summary of the method: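 Escalating doses (250 or 500 nmol/Kg) were given as five injections on five consecutive days to […] female athymic Balb/c nu/nu mice aged 8–10 weeks. An acetazolamide-targeted prodrug was compared with an untargeted analogue, with three mice per group.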
# SKRC-52 xenografts [3] = test: Therapy experiments in mice bearing subcutaneous SKRC-52 tumors; assay type: in vivo, Balb/c nu/nu mice; settings: 250 nmol/Kg, ten daily administrations
# [4] = system: CAIX-expressing SKRC-52 cells; test: In vitro cytotoxicity assay; assay type: cell-based, human; settings: read-out: IC50 (cytotoxicity), 72 h, 37 °C, MTS
# SKRC-52 xenografts [5] = settings: cited from earlier work
compound,measurement,setting,value
CC[C@H](C)[C@@H]([C@@H](CC(=O)N1CCC[C@H]1[C@H](OC)[C@@H](C)C(=O)N[C@H](C)[C@@H](O)c1ccccc1)OC)N(C)C(=O)[C@@H](NC(=O)[C@H](C(C)C)N(C)C(=O)OCc1ccc(NC(=O)[C@H](CCCNC(N)=O)NC(=O)[C@@H](NC(=O)CCCCCN2C(=O)CC(SC[C@H](NC(=O)[C@H](CC(=O)O)NC(=O)[C@H](CCCNC(=N)N)NC(=O)[C@H](CC(=O)O)NC(=O)CCCCn3cc(CCCC(=O)Nc4nnc(S(N)(=O)=O)s4)nn3)C(=O)O)C2=O)C(C)C)cc1)C(C)C (some centres unmarked) [Compound 4a],half-life at 100 μg/ml,[1],> 48 h
same,main release product (mass spectrometric analysis),[2]; degradation profile in mouse serum,free MMAE
same,conjugate intact after 6 hours in mouse serum,"[2]; mouse serum, 37 °C, 6 hours, LC-MS",> 70%
same,half-life,"[2]; mouse, mouse serum",~7 h
same,MTD at 5 days,Dose escalation study,0.5 µmol/kg
same,acute toxicity and body weight,SKRC-52 xenografts [3],no acute toxicity and no significant weight loss
same,durable complete response,SKRC-52 xenografts [3],One out of five
"CC[C@H](C)[C@@H]([C@@H](CC(=O)N1CCC[C@H]1[C@H](OC)[C@@H](C)C(=O)N[C@H](C)[C@@H](O)c1ccccc1)OC)N(C)C(=O)[C@@H](NC(=O)[C@@H](NC)C(C)C)C(C)C [MMAE, monomethyl auristatin E] (H-[NMeV]V[Dil][Dolaproine]-X1)",IC50,[4],1.5 nM
COc1cccc2c1C(=O)c1c(O)c3c(c(O)c1C2=O)C[C@@](O)(C(=O)CO)C[C@@H]3O[C@H]1C[C@H]2[C@H](O[C@@H]3[C@@H](OC)OCCN32)[C@H](C)O1 [PNU-159682],IC50,[4],0.16 nM
CNC(=O)c1cc(Oc2ccc(NC(=O)Nc3ccc(Cl)c(C(F)(F)F)c3)cc2)ccn1 [sorafenib],activity against SKRC-52 tumors,SKRC-52 xenografts [5],did not display any detectable activity
CCN(CC)CCNC(=O)c1c(C)[nH]c(/C=C2\C(=O)Nc3ccc(F)cc32)c1C [sunitinib],activity against SKRC-52 tumors,SKRC-52 xenografts [5],did not display any detectable activity
